Article PMC7012720 (Journal of inorganic biochemistry, 2019)
Several values for one entry are separate records, joined by “and”; a condition that tells them apart may be missing. Equal values may be shown once. Read-outs that look alike come from different tables or passages of the source.

Columns and labels:
Log = type: physicochemical; settings: for Estimated Log(Do/w) of protonation state: best fit of Figures 2–4, error +/− 0.2
Outline: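 Modified shake-flask method in the dark, using 0.1 M acetate (pH 4.00–5.25) or 0.1 M phosphate (pH 5.8–8.0) buffer. Octanol and buffer were mutually pre-saturated for 24 h. Test compound (200 μM) in buffer-saturated octanol was stirred 1:1 with octanol-saturated buffer for 24 h at ambient temperature. The filtered aqueous phase was quantified by UV-Vis. logD = log([Ru]org/[Ru]aq), quadruplicate mean. Per-species values were fitted from pKa-based fractions.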

[1] = Mole fractions of protonation states calculated from pKa values; type: physicochemical
[2] = standard deviation in parenthesis; cited from earlier work
MDA-MD-231 (breast CSC) = settings: cited from earlier work
MCF7 (breast cancer) = settings: cited from earlier work
MCF10A (normal) = settings: cited from earlier work
HeLa (cervical cancer) = settings: cited from earlier work
[3] = read-out: IC50 light, irradiation for one hour with blue light (450 nm)

Estimated Log(Do/w) of protonation state (Log; Acidic Form (XA)): −0.1
Estimated Log(Do/w) of protonation state (Log; Basic Form (XB)): 1.6
Estimated Log(Do/w) of protonation state (Log; Monoprotic Acid): 0.9
Increase of Log(Do/w) from acidic form (XA) to basic form (XB) (Log; orders of magnitude / log units, listed as 1): ~ 1.7 and 1.7
Log(Do/w) (Log; pH 4.00, 0.1M Acetate Buffer): 0.04(3)
Log(Do/w) (Log; pH 5.00, 0.1M Acetate Buffer): 0.11(2)
Log(Do/w) (Log; pH 6.00, 0.1M Phosphate Buffer): 0.57(2)
Log(Do/w) (Log; pH 6.60, 0.1M Phosphate Buffer): 1.10(2)
Log(Do/w) (Log; pH 7.00, 0.1M Phosphate Buffer): 1.18(1)
Log(Do/w) (Log; pH 7.40, 0.1M Phosphate Buffer): 1.36(1)
Log(Do/w) (Log; pH 8.00, 0.1M Phosphate Buffer): 1.39(2)
Proportion of monoprotic species ([1]; pH 6.0 to 6.6): 80–83%
Mole fraction of acidic form (XA) ([1]; pH 7.4): ~0.003
Mole fraction of monoprotic species ([1]; pH 7.4): ~0.42
Substance: [(bipy)2Ru(6,6’-dhbp)]^2+ [Compound 1A]
pKa1 [2]: 5.26
pKa2 [2]: 7.27
pKa avg [2]: 6.3
PI (phototoxicity index, IC50 dark / IC50 light) (MDA-MD-231 (breast CSC); MDA-MD-231): 3.5
IC50 (MDA-MD-231 (breast CSC); read-out: IC50 dark, MDA-MD-231, dark): 1010 µM
IC50 (MDA-MD-231 (breast CSC); read-out: IC50 light, MDA-MD-231, irradiation for one hour with blue light (450 nm)): 290 µM
PI (phototoxicity index, IC50 dark / IC50 light) (MCF7 (breast cancer); MCF7): ~1
IC50 (MCF7 (breast cancer); read-out: IC50 dark, MCF7, dark): > 500 µM
IC50 (MCF7 (breast cancer); read-out: IC50 light, MCF7, irradiation for one hour with blue light (450 nm)): > 500 µM
PI (phototoxicity index, IC50 dark / IC50 light) (MCF10A (normal)): >2.4
IC50 (MCF10A (normal); read-out: IC50 dark, dark): > 500 µM
IC50 (MCF10A (normal); [3]): 210 µM
PI (phototoxicity index, IC50 dark / IC50 light) (HeLa (cervical cancer)): 0.73
IC50 (HeLa (cervical cancer); read-out: IC50 dark, dark): 148 µM
IC50 (HeLa (cervical cancer); [3]): 202 µM
